One assay has as its system P388. Nature of the assay: Cytotoxicity against mouse P388 cells after 2 to 4 days by SRB assay. It counts as functional. Conditions: read-out: ED50 (the source's name). In a few lines: (§1)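 Test compounds in 10% DMSO added to cell suspensions and incubated 2–4 days at 37° (100% humidity, 5% CO2). Cells fixed with cold 50% TCA for 1 h at 4°, stained with sulforhodamine B, washed with 1% HOAc and solubilized in 10 mM Tris base. OD read at 515 nm; percent growth calculated relative to controls. Top concentration tested 20 μg/ml.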
Background: Sulforhodamine B stains cellular protein and so reports cell mass.

The nature of assay [1]: Cytotoxicity against human BCA1 cells after 2 to 4 days by SRB assay. The settings on record: read-out: ED50 (the source's name). It counts as functional. A digest of the protocol:
as §1

A short description of assay [2]: Cytotoxicity against human LUC1 cells after 2 to 4 days by SRB assay. It counts as functional. Conditions: read-out: ED50 (the source's name). A digest of the protocol:
as §1

The test system of the next assay is SK-MEL-2. Kind of assay: Cytotoxicity against human SK-MEL-2 cells after 2 to 4 days by SRB assay. Conditions: read-out: ED50 (the source's name). It counts as functional. In a few lines: as §1
The next assay relates to Col2. Nature of the assay: Cytotoxicity against human Col2 cells after 2 to 4 days by SRB assay. It counts as functional. The settings on record: read-out: ED50 (the source's name). In a few lines: as §1
The next assay deals with A-431. Kind of assay: Cytotoxicity against human A431 cells after 2 to 4 days by SRB assay. It counts as functional. Conditions: read-out: ED50 (the source's name). In a few lines:
as §1

A further assay concerns LNCaP. Kind of assay: Cytotoxicity against human LNCAP cells after 2 to 4 days by SRB assay. It counts as functional. Conditions: read-out: ED50 (the source's name). In a few lines: as §1
A further assay concerns ZR-75-1. Nature of the assay: Cytotoxicity against human ZR-75-1 cells after 2 to 4 days by SRB assay. It counts as functional. Conditions: read-out: ED50 (the source's name). A digest of the protocol: as §1
Assay [3] can be described thus: Cytotoxicity against drug-sensitive human KB3 cells after 2 to 4 days by SRB assay. It counts as functional. Conditions: read-out: ED50 (the source's name). In a few lines:
as §1

Assay [4] in a line: Cytotoxicity against multidrug-resistant human KBV1 cells after 2 to 4 days by SRB assay in absence of vinblastine. It counts as functional. Conditions: KB-V1, read-out: ED50 (the source's name). In a few lines: (§2)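 SRB growth assay on KB-V1 cells (compounds in 10% DMSO, 2–4 days at 37°, 5% CO2, TCA fixation, OD 515 nm, percent growth versus controls). Cells were given a range of compound concentrations, either alone or together with 1 μg/ml vinblastine.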

Assay [5] is described as follows: Cytotoxicity against multidrug-resistant human KBV1 cells at 1 ug/mL after 2 to 4 days by SRB assay in presence of vinblastine. It counts as functional. Conditions: KB-V1, read-out: ED50 (the source's name).
Assay [6] in a line: (§3) Displacement of [3H]vinblastine from p-glycoprotein in multidrug-resistant human KBV1 cell membrane vesicles by liquid scintillation counting. It counts as cell membranes. A digest of the protocol:
(§4)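 Membrane vesicles were made from KB-V1 cells by homogenization, a 35% sucrose cushion and 100,000 × g pelleting. Incubated 20 min at room temperature, then filtered onto BSA-prewashed glass fiber. Nonspecific binding taken with 1 mM unlabeled vinblastine. Read by scintillation counting and expressed as percent.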

The subject of the next assay is KBV1. Described as §3. It counts as cell membranes. In a few lines:
as §4

A short description of assay [7]: Cytotoxicity against multidrug-resistant human KBV1 cells after 2 to 4 days by SRB assay in presence of vinblastine. It counts as functional. Conditions: KB-V1, read-out: ED50 (the source's name). A digest of the protocol:
as §2

≈ marks a conversion by molar mass, not a printed value. Where only a bound is given, the exact number is not on record here.

Usually IC50 stands for the concentration needed to halve the response being measured. Lower therefore signals higher potency. Consider `COC[C@H](Cc1ccc(OC)c(OC)c1)[C@H](COC)Cc1ccc(OC)c(OC)c1` [PHYLLANTHIN], for which the EC50 (with P388; in [1]; in [2]; in the assay with SK-MEL-2; in the assay on Col2; in the assay with A-431) was more than 20 µg/mL throughout. Moreover, the EC50 with LNCaP was more than 20 µg/mL; in the assay on ZR-75-1 it was more than 20 µg/mL; in [3], more than 20 µg/mL; in assay [4], 9 µg/mL (≈ 21.5 µM); in assay [5], 2.1 µg/mL. Further, the IC50 in assay [6] stood at 28 µg/mL (≈ 66.9 µM). The ED50 result with KBV1 is “Dose-dependent effect”.

In the case of `COC[C@@H]1Cc2cc(OC)c3c(c2[C@H](c2ccc(OC)c(OC)c2)[C@H]1COC)OCO3` [HYPOPHYLLANTHIN], the EC50 (with P388; in [1]; in [2]; in the assay on SK-MEL-2; in the assay on Col2; with A-431) was more than 20 µg/mL each time. The EC50 with LNCaP was more than 20 µg/mL; in the assay with ZR-75-1, more than 20 µg/mL; in [3], more than 20 µg/mL; in assay [4] it was more than 20 µg/mL; in [7] it was 3.8 µg/mL. The molecule also yielded a concentration for half-maximal inhibition (IC50) in assay [6] of more than 160 µg/mL.

Values taken from ChEMBL document CHEMBL1147340, “1H- and 13C-nmr assignments of phyllanthin and hypophyllanthin: lignans that enhance cytotoxic responses with cultured multidrug-resistant cells” (J Nat Prod, 1993).
